High-throughput results as filed in PubChem BioAssay.
AHR activator: activates the human aryl hydrocarbon receptor; P35869; AHR-responsive luciferase reporter cells, luminescence; activation, % at 5 µM; 320,000 compounds, 2.5% hits; in the data active = activation above about 47%;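 note: 0% = vehicle wells and 100% = reference agonist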
Target sequence (P35869 whole entry, looked up): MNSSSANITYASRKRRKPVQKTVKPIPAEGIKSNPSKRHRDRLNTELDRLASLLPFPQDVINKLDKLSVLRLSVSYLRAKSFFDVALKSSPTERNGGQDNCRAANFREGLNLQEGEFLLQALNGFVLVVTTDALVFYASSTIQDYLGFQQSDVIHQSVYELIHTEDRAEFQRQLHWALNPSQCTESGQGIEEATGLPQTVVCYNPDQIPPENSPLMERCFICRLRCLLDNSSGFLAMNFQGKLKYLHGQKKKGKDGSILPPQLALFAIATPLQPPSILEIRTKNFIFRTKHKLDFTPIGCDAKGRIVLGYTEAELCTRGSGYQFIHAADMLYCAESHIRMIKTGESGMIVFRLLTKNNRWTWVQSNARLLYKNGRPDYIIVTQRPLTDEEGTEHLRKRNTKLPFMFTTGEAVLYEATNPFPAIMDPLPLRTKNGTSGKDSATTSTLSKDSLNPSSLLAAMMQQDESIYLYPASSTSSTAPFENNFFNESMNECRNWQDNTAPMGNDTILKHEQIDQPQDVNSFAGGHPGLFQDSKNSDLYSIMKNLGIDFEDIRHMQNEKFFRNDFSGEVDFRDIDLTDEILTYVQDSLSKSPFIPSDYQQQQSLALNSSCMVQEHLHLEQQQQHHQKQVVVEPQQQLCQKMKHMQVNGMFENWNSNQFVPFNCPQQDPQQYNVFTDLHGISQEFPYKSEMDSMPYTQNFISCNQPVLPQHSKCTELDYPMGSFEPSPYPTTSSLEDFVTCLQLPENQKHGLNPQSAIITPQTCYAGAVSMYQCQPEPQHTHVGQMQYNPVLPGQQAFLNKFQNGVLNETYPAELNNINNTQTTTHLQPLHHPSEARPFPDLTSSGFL
HDAC3 inh: human HDAC3 inhibition | recombinant HDAC3, fluorogenic peptide/trypsin coupled, fluorescence | O15379 | inhibition, % at 8.3 µM | 320,000 compounds, 0.15% hits | AID 2718; in the data active = inhibition above about 26%, passing the limit was not always enough
CTSL1 counter: blocks F. hepatica cathepsin L1 in PFM18AAP counter-screen; recombinant F. hepatica cathepsin L1, Z-Leu-Arg-MCA fluorescence; inhibition, % at 5.96 µM; 300,000 compounds, 0.49% hits; AID 1906;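 active = inhibition above the mean of all tested compounds plus 3 SD, set per screening campaign, cut at about 17% in these data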;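 note: 0% = plate median of test compound wells and 100% = 1 µM Z-Phe-Ala-diazomethylketone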
SENP1 FRET inh: blocks the human SENP1 SUMO protease catalytic domain. inhibition, % at 10 µM. AID 624204. recombinant SENP1 catalytic domain, CyPet-SUMO1-YPet FRET cleavage. 360,000 compounds, 0.21% hits. Q9P0U3;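 active = inhibition at least 30% at 10 µM, raw YFP signal under a set limit, fluorescence ratio 0.5 to 1.5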;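 note: 0% = enzyme with DMSO and 100% = no enzyme wells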
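Test system: hSENP1 catalytic domain, recombinant; Amount: 20 pM final SENP1 enzyme; Medium: Tris pH 8 buffer plus EDTA, NaCl, BME, BSA, NP40, catalase; Schedule: 50 min enzyme reaction, room temperature, light-protected; Technique: FRET fluorescence in CFP and YFP emission channels; Controls: no-enzyme wells low, DMSO-plus-enzyme wells high control.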
M18AAP inhibitor: PfM18AAP enzyme inhibition. recombinant PfM18AAP, H-Glu-NHMec fluorogenic cleavage. AID 1822. inhibition, % at 7.35 µM. 290,000 compounds, 1.2% hits;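 active = inhibition above the campaign mean inhibition over all tested compounds plus 3 SD, cut at about 28% in these data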;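 note: 0% = plate median of test compound wells and 100% = 2 mM ZnCl2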
GAA850 FXN act: activators of GAA850 frataxin (FXN) promoter; HEK293 lucGAA850 FXN promoter luciferase reporter, 24 h; percent of 10 µM SAHA response; 360,000 compounds, 0.56% hits; activation, % at 6 µM;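 active = activation above the average of all compounds screened plus 3 SD, cutoff fixed separately per campaign, cut at about 7.5% in these data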;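 note: 0% = DMSO wells and 100% = 10 µM SAHA wells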
The depositor's hits bear a star; . = not tested or not shown. Only some compounds are listed: those with a hit (about 4.2% of all), similar ones and a draw of the others.

SMILES	AHR activator	HDAC3 inh	CTSL1 counter	SENP1 FRET inh	M18AAP inhibitor	GAA850 FXN act
COc1ccccc1/C=C/C(=O)c1ccc(Cl)cc1	91*	.	0	-1	15	3
COCCN1C(=O)CCC1(C)c1nnnn1-c1ccc2ccccc2c1 (stereo unspecified)	.	.	.	2	.	.
CN(C)c1ncnc2c1ncn2C1OC(CO)C(O)C1O (stereo unspecified)	42	-1	-3	-2	-1	-6
Cc1ccc(/C=C/C(=O)NCc2cccs2)o1	6	3	37*	-11	-75	3
COc1cc(NC(=O)C2CCCO2)c(OC)cc1Cl (stereo unspecified)	15	-2	8	1	0	-2
Oc1ccc(C(=S)N2CCCCCC2)cc1	-2	-3	0	0	-5	-1
CCCCn1nnnc1SCC(=O)Nc1ccc(N(C)C)cc1	71*	-4	6	0	5	2
Cc1ccccc1OCCC(=O)OCC(=O)NC1CC1	2	2	-31	3	.	0
CCC(CC)CN1CCN=C1N(C)C	-1	-7	-1	1	0	0
Cc1nn(-c2ccccc2)c(C)c1NC(=O)COC(=O)c1cc(Br)ccc1O	-1	0	1	0	.	-1
COc1ccc2[nH]c(-c3cccc(F)c3)cc(=O)c2c1	58*	-22	0	-2	-5	2
O=C(NC(C(=O)c1ccccc1)c1ccccc1)c1ccccc1 (stereo unspecified)	.	.	.	2	.	0
C=CCn1c(=NC(=O)c2sc3ccccc3c2Cl)sc2cc(S(N)(=O)=O)ccc21	-2	-5	-1	-5	-2	-1
Cc1cc(OCCCCCn2ccnc2)cc(C)c1Cl	55*	3	0	-1	-1	0
CCCc1nc2c(C)cc(C)cc2c(N)c1CC	47*	-7	1	-10	0	-1
CCNC(=O)C1(C)CCN(C(=O)c2cccs2)C1 (stereo unspecified)	.	.	.	0	.	-2
COc1ccc(/C=N/OCC(=O)NCc2cccs2)c(OC)c1	48*	11	0	-2	4	3
COc1cc(CNC(=O)c2cc(C(=O)NCc3cc(OC)cc(OC)c3)n(C)n2)cc(OC)c1	.	.	.	3	.	0
O=C(Nn1c(-c2ccncc2)nc2ccccc2c1=O)c1ccc(Br)cc1	1	1	-4	3	1	3
Fc1ccccc1NC(=S)N/N=C/c1ccccc1Br	124*	9	2	0	9	6
S=c1[nH]nc(-c2ccccc2Br)n1Cc1ccccc1	-2	-2	-16	-2	31*	2
COc1ccc(NC2CCCN(C(=O)c3cn(C)c4ccccc34)C2)cc1 (stereo unspecified)	7	1	3	-2	2	2
COc1cc(OC)cc(C(=O)Nc2cccc3ccccc23)c1	14	-4	3	1	1	0
CCc1cc2c(Nc3ccc(O)cc3)nc(C)nc2s1	79*	5	-4	2	-10	1
CCN(CC(=O)N1CCOCC1)S(=O)(=O)c1ccc(Cl)cc1	1	-1	-2	3	-2	-1
SMILES	AHR activator	HDAC3 inh	CTSL1 counter	SENP1 FRET inh	M18AAP inhibitor	GAA850 FXN act
Cc1cccc(C(=O)OCC(=O)N(CC(C)C)c2c(N)n(Cc3ccccc3)c(=O)[nH]c2=O)c1C	.	.	.	-5	.	-2
COc1cccc(C2CC(=O)N3CN(c4cccc(Cl)c4C)CSC3=C2C#N)c1OC (stereo unspecified)	2	51*	3	-23	15	-1
Cc1cc(C)c2nc(NNC(=O)c3ccc(S(=O)(=O)N4CC(C)CC(C)C4)cc3)sc2c1 (stereo unspecified)	33	3	0	23	29*	0
COc1ccc(NC(=O)c2oc3ccccc3c2NC(=O)c2ccco2)c(OC)c1	45	-3	4	1	-11	4
Cc1nc(N)sc1-c1csc(Nc2ccc(Cl)cn2)n1	76*	1	7	-33	8	6
CCOC(=O)N1CCN(c2cc(NCCC(=O)O)c3c4c(onc24)-c2ccccc2C3=O)CC1	43	11	21*	100	6	-2
Cn1cncc1C#Cc1ccc2cc(CCO)oc(=O)c2c1	48*	-2	.	-14	.	5
Cc1ccc(NC2=C(Cl)C(=O)OC2OC(=O)c2ccco2)c(C)c1 (stereo unspecified)	0	12	48*	3	11	0
Cc1ccc2sc(NNC(=O)c3cc(-c4cccs4)nc4ccccc34)nc2c1C	24	-2	-4	.	9	.
CSc1nc(=S)cc(C)[nH]1	6	.	7	2	43*	0
CC(C)(C)c1ccc(C(=O)NC(=S)NNC(=O)c2cccs2)cc1	74*	7	-1	2	9	7
Cc1cc(NN)nc2ccc(Cl)cc12	14	8	-2	-6	31*	3
Cc1ccc(C)c(Oc2coc3cc(OCC(=O)Nc4ccccc4C(C)C)ccc3c2=O)c1	0	14	3	.	0	.
Cc1ccc(SC[C@H](Cc2ccccc2)N2CC[C@@H](NC(=O)OCc3ccccc3)CCC2=O)cc1	0	14	-1	.	-1	.
Cc1ccc2c(c1)sc[n+]2Cc1ccccc1	22	-1	-1	-2	27	10*
Nc1ccc2nc(-c3ccccc3)[nH]c2c1	67*	-54	5	-23	18	5
COc1ccc(/C=N/NC(=O)C(=O)N2CCN(c3ccccc3OC)CC2)cc1	1	-4	0	2	10	8.4*
CC(=O)c1ccccc1NC(=O)COC(=O)Cc1cccc(C(F)(F)F)c1	0	19	.	2	.	1
CC(/C=N/n1c(-c2cc(C)[nH]n2)n[nH]c1=S)=C\c1ccccc1	78*	9	-1	-3	4	2
O=C(NCCCn1ccnc1)c1cc2c(ccc3ccccc32)o1	12	-47	1	.	-11	.
CC1CCCC(C)N1C(=O)COC(=O)c1n[nH]c(=O)c2ccccc12 (stereo unspecified)	1	2	.	2	.	-1
COc1cccc(-c2cc(C(F)(F)F)n3nc(C(=O)N4CCCCC4c4cccnc4)cc3n2)c1 (stereo unspecified)	9	6	3	-9	7	1
COc1ccc(S(=O)(=O)Nc2c(O)ccc3ccccc23)cc1OC	61*	3	-1	0	.	0
Oc1ccccc1-c1n[nH]c(=S)n1Cc1ccccc1	21	9	-1	0	9	1
N#CCCn1c2ccccc2c2nc3ccccc3nc21	70*	3	3	-16	8	6
Cc1cc(OCC(=O)Nc2c(C(C)C)cccc2C(C)C)no1	.	.	.	-23	.	-1
O=C(O)CCCNc1cc(N2CCN(C(=O)c3ccco3)CC2)c2noc3c2c1C(=O)c1ccccc1-3	28	9	7	83*	26	-1
N#CCSc1nc2ccccc2c2nc3ccccc3n12	48*	-4	5	-4	0	3
CN(C)C(=O)CCC(=O)N1CCCC(C(=O)c2ccc(C(F)(F)F)cc2)C1 (stereo unspecified)	0	-2	-2	1	3	0
